Activity calls are given as the source filed them. No cut-off for these calls is given here.
Legend:
[1] = species: Felis catus; assay: Inhibition of field stimulation-induced positive chronotrophic response in cat atria; type: functional; conditions: Cardiac atrium
[2] = species: Canis lupus familiaris; assay: Inhibition of electric stimulated dog right cardioaccelerator nerve; type: functional
Summary of the method: (§1)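 Dog cardioaccelerator nerve preparation under barbital (200 mg/kg) anaesthesia. Compounds given intravenously up to 1.0 mg/kg. Positive chronotropic responses read by cardiometer, with blood pressure taken from the right femoral artery.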

[3] = system: Canis familiaris; assay: Increase in blood pressure in dog at 0.5 mg/kg, iv by cardiotachometer; type: functional, Canis lupus familiaris
Summary of the method: (§2)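 Anaesthetised dog (barbital 200 mg/kg). Compounds given intravenously, highest dose tested 1.0 mg/kg. Blood pressure recorded from the right femoral artery and heart rate by cardiometer. Resting heart rate, blood pressure and positive chronotropic responses were assessed after dosing. Doses calculated as free base.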

[4] = system: Canis familiaris; assay: Increase in resting heart rate in dog at 0.5 mg/kg, iv by cardiotachometer; type: functional, organism-based; set-up: dose 0.5 mg/kg; conditions: Canis lupus familiaris; summary of the method: as §2
[5] = system: Rattus norvegicus; assay: Induction of rotation in rat with unilateral denervation of caudate nucleus at 4 mg/kg, sc; type: functional, organism-based; set-up: dose 4 mg/kg
Summary of the method: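 Rats given a unilateral 6-hydroxydopamine injection into the substantia nigra. Compounds dosed subcutaneously and the rotations they induced were counted. Apomorphine served as the reference.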

[6] = system: Canis familiaris; assay: Toxicity in dog assessed as emesis at 2 mg/kg, sc; type: organism-based, Canis lupus familiaris; set-up: dose 2 mg/kg, route subcutaneous; conditions: in vivo
Summary of the method: (§3)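 Unanaesthetised dogs. For emesis, compound given sc and dogs watched 45 min for an emetic response. For antagonism, compound given sc and apomorphine 100 μg/kg 15 min later.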

[7] = system: Canis familiaris; assay: Inhibition of apomorphine-induced emesis in dog at 2 mg/kg, sc; type: functional, organism-based; set-up: dose 2 mg/kg; conditions: Canis lupus familiaris; summary of the method: as §3
[8] = Toxicity in pigeon assessed as pecking; conditions: columbidae
Summary of the method: (§4)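 Pigeons. Compounds given intramuscularly at up to 4 mg/kg to test induction of pecking. Antagonism of pecking induced by apomorphine (1.62 μM/kg) was also tested, and ED50 values were estimated.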

[9] = species: Rattus norvegicus; assay: Toxicity in Sprague-Dawley rat assessed as locomotor hyperactivity treated bilateral injection into nucleus accumbens at 50 ug; type: organism-based; conditions: in vivo, other
Summary of the method: (§5)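 Male Sprague-Dawley rats (250 ± 25 g) with stereotaxic guide cannulae aimed at the nucleus accumbens. Tested 10–14 days after surgery with a bilateral 1 μL infusion over 60 s; each rat used once and placement checked histologically. Locomotion counted by photocell cage. Stereotypy scored, where 3–4 = biting, gnawing or licking. Pretreatments given ip: α-methyl-p-tyrosine 250 mg/kg 6 h before, or haloperidol 0.1, propranolol 5 or aceperone 2.5 mg/kg 30 min before.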

[10] = species: Rattus norvegicus; assay: Toxicity in Sprague-Dawley rat assessed as biting up to 50 ug injection into nucleus accumbens; type: organism-based; conditions: in vivo, other; summary of the method: as §5
[11] = species: Rattus norvegicus; assay: Toxicity in Sprague-Dawley rat assessed as gnawing up to 50 ug injection into nucleus accumbens; type: organism-based; conditions: in vivo, other; summary of the method: as §5
[12] = species: Rattus norvegicus; assay: Toxicity in Sprague-Dawley rat assessed as licking up to 50 ug injection into nucleus accumbens; type: organism-based; conditions: in vivo, other; summary of the method: as §5
[13] = species: Felis catus; assay: Inhibition of field stimulation-induced positive ionotrophic response in cat atria; type: functional; conditions: Cardiac atrium
[14] = system: Columbidae; assay: Inhibition of apomorphine-induced pecking in pigeon; type: functional; summary of the method: as §4
[15] = system: Canis familiaris; assay: Increase in heart rate in dog at 1 mg/kg, iv by cardiotachometer; type: functional, organism-based; set-up: dose 1 mg/kg; conditions: Canis lupus familiaris; summary of the method: as §2
[16] = system: Canis familiaris; assay: Increase in ionotrophic response in dog following field stimulation at 1 mg/kg, iv by cardiotachometer; type: functional, organism-based; set-up: dose 1 mg/kg; conditions: Canis lupus familiaris; summary of the method: as §1
[17] = system: Canis familiaris; assay: Increase in ionotrophic response in iv dosed dog following field stimulation assessed as minimum effective dose by cardiotachometer; type: functional, Canis lupus familiaris; set-up: unit not given here; summary of the method: as §1
[18] = system: Canis familiaris; assay: Increase in heart rate in dog assessed as beats at 30 ug/kg, iv by cardiotachometer; type: functional, Canis lupus familiaris; summary of the method: as §2
[19] = system: Mus musculus; assay: Toxicity in albino B.K.W mouse assessed as climbing behaviour at 20 to 80 mg/kg, sc; type: organism-based; set-up: dose 20-80 mg/kg, route subcutaneous; conditions: in vivo
Summary of the method: (§6)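 Mice dosed subcutaneously at 20, 40 and 80 mg/kg in 1 mL/kg, doses as free base. Climbing scored as all four paws on the wire, giving a climbing index (% time over 30 min after the first climb) and the maximum time of a single climb. Circling was tested in mice with a unilateral caudate-putamen electrolesion, pre-selected for circling of 7 or more revolutions/2 min in response to apomorphine. Stereotypy was also recorded.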

[20] = system: Mus musculus; assay: Toxicity in albino B.K.W mouse assessed as circling behaviour at 20 to 80 mg/kg, sc; type: organism-based; set-up: dose 20-80 mg/kg, route subcutaneous; conditions: in vivo; summary of the method: as §6
[21] = system: Mus musculus; assay: Toxicity in albino B.K.W mouse assessed as stereotyped behaviour at 20 to 80 mg/kg, sc; type: organism-based; set-up: dose 20-80 mg/kg, route subcutaneous; conditions: in vivo; summary of the method: as §6
[22] = system: Canis familiaris; assay: Increase in blood pressure in dog at 30 ug/kg, iv by cardiotachometer; type: functional, Canis lupus familiaris; summary of the method: as §2

For `COc1ccc(CC(C)N)cc1OC.Cl` (racemic), the inhibition [1] was “inactive”, the inhibition [2] was “inactive” and the Activity [3] was “<=10 mmHg”. For the same compound, the Activity [4] was “inactive”, the Activity [5] was “inactive” and the Activity [6] was “Non-toxic”. For the same compound, the Activity [7] was “inactive”, the Activity [8] was “Non-toxic” and the Activity [9] was “Non-toxic”. The Activity [10] was “Non-toxic”, the Activity [11] was “Non-toxic” and the Activity [12] was “Non-toxic”. For the same compound, the inhibition [13] was “inactive”.
In the case of `CNC(C)Cc1ccc(OC)c(OC)c1.Cl` (racemic), the inhibition [1] is reported as “inactive”, the inhibition [2] is reported as “inactive” and the Activity [3] is reported as “<=10 mmHg”. For the same compound, the Activity [4] was “inactive”, the Activity [5] was “inactive” and the Activity [6] was “Non-toxic”. The Activity [7] was “inactive”, the Activity [8] was “Non-toxic” and the inhibition [13] was “inactive”.
With `COc1ccc(CC(C)N(C)C)cc1OC.Cl` (racemic) the inhibition [1] was “inactive”, the inhibition [2] was “inactive” and the Activity [3] was “<=10 mmHg”. The Activity [4] was “inactive”, the Activity [5] was “inactive” and the Activity [6] was “Non-toxic”. For the same compound, the Activity [7] was “inactive”, the Activity [8] was “Non-toxic” and the inhibition [14] was “Active”. The inhibition [13] was “inactive”.
For `CCN(CC)C(C)Cc1ccc(OC)c(OC)c1.Cl` (racemic), the inhibition [1] was “inactive”, the Activity [15] was “Active” and the Activity [16] was “Active”. The MED [17] was 20, the inhibition [2] was “inactive” and the Activity [3] was “<=10 mmHg”. The Activity [4] was “inactive”, the Activity [5] was “inactive” and the Activity [6] was “Non-toxic”. The Activity [7] was “inactive”, the Activity [8] was “Non-toxic” and the inhibition [14] was “Active”. For the same compound, the inhibition [13] was “inactive”.
With `CCCN(CCC)C(C)Cc1ccc(OC)c(OC)c1.Cl` (racemic) the inhibition [1] was “inactive”, the inhibition [2] was “inactive” and the Activity [3] was “<=10 mmHg”. For the same compound, the Activity [4] was “inactive”, the Activity [6] was “Non-toxic” and the Activity [7] was “inactive”. For the same compound, the Activity [8] was “Non-toxic”, the inhibition [14] was “Active” and the inhibition [13] was “inactive”.
For `CCCCN(CCCC)C(C)Cc1ccc(OC)c(OC)c1.Cl` (racemic), the inhibition [1] was “inactive”, the inhibition [2] was “inactive” and the Activity [3] was “<=10 mmHg”. The Activity [4] was “inactive”, the Activity [6] was “Non-toxic” and the Activity [7] was “inactive”. For the same compound, the Activity [8] was “Non-toxic” and the inhibition [13] was “inactive”.
With `CCCNC(C)Cc1ccc(OC)c(OC)c1.Cl` (racemic) the inhibition [1] was “inactive”, the Activity [15] was “Active” and the Activity [16] was “Active”. The MED [17] was 20, the inhibition [2] was “inactive” and the Activity [3] was “<=10 mmHg”. For the same compound, the Activity [4] was “inactive”, the Activity [5] was “inactive” and the Activity [6] was “Non-toxic”. The Activity [7] was “inactive”, the Activity [8] was “Non-toxic” and the Activity [9] was “Non-toxic”. For the same compound, the Activity [10] was “Non-toxic”, the Activity [11] was “Non-toxic” and the Activity [12] was “Non-toxic”. The inhibition [13] was “inactive”.
For `CCCCNC(C)Cc1ccc(OC)c(OC)c1.Cl` (racemic), the inhibition [1] was “inactive”, the Activity [15] was “Active” and the Activity [16] was “Active”. For the same compound, the MED [17] was 20, the inhibition [2] was “inactive” and the Activity [3] was “<=10 mmHg”. For the same compound, the Activity [4] was “inactive”, the Activity [6] was “Non-toxic” and the Activity [7] was “inactive”. For the same compound, the Activity [8] was “Non-toxic” and the inhibition [13] was “inactive”.
For `CCNC(C)Cc1ccc(OC)c(OC)c1.Cl` (racemic), the inhibition [1] was “inactive”, the inhibition [2] was “inactive” and the Activity [3] was “<=10 mmHg”. The Activity [4] was “inactive”, the Activity [6] was “Non-toxic” and the Activity [7] was “inactive”. The Activity [8] was “Non-toxic” and the inhibition [13] was “inactive”.
In the case of `COc1ccc(CC(C)NC(C)C)cc1OC.Cl` (racemic), the inhibition [1] is reported as “inactive”, the inhibition [2] is reported as “inactive” and the Activity [3] is reported as “<=10 mmHg”. The Activity [4] was “inactive”, the Activity [5] was “inactive” and the Activity [6] was “Non-toxic”. The Activity [7] was “inactive”, the Activity [8] was “Non-toxic” and the inhibition [13] was “inactive”.
For `COc1ccc(CC(C)N(C)C(C)C)cc1OC.Cl` (racemic), the inhibition [1] was “inactive”, the Activity [15] was “Active” and the Activity [16] was “Active”. The MED [17] was 20, the inhibition [2] was “inactive” and the Activity [3] was “<=10 mmHg”. For the same compound, the Activity [4] was “inactive”, the Activity [6] was “Non-toxic” and the Activity [7] was “inactive”. The Activity [8] was “Non-toxic”, the inhibition [14] was “Active” and the inhibition [13] was “inactive”.
With `Br.CC(C)NC(C)Cc1ccc(O)c(O)c1` (racemic) the inhibition [1] was “inactive”, the inhibition [2] was “inactive” and the Activity [18] was 23 bpm. The Activity [6] was “Non-toxic”, the Activity [7] was “inactive” and the Activity [8] was “Non-toxic”. The Activity [9] was “Non-toxic”, the Activity [10] was “Non-toxic” and the Activity [11] was “Non-toxic”. For the same compound, the Activity [12] was “Non-toxic”, the Activity [19] was “Non-toxic” and the Activity [20] was “Non-toxic”. The Activity [21] was “Non-toxic”, the Activity [22] was 40% and the inhibition [13] was “inactive”.
In the case of `Br.CC(C)N(C)C(C)Cc1ccc(O)c(O)c1` (racemic), the inhibition [1] is reported as “inactive”, the Activity [15] is reported as “Active” and the Activity [16] is reported as “Active”. The MED [17] was 20, the inhibition [2] was “inactive” and the Activity [3] was “<=10 mmHg”. The Activity [4] was “inactive”, the Activity [6] was “Non-toxic” and the Activity [7] was “inactive”. For the same compound, the Activity [8] was “Non-toxic”, the inhibition [14] was “Active” and the Activity [9] was “Non-toxic”. The Activity [10] was “Non-toxic”, the Activity [11] was “Non-toxic” and the Activity [12] was “Non-toxic”. For the same compound, the Activity [19] was “Non-toxic”, the Activity [20] was “Non-toxic” and the Activity [21] was “Non-toxic”. For the same compound, the inhibition [13] was “inactive”.
With `Br.CCCCNC(C)Cc1ccc(O)c(O)c1` (racemic) the inhibition [1] was “inactive”, the inhibition [2] was “inactive” and the Activity [3] was “<=10 mmHg”. For the same compound, the Activity [4] was “inactive”, the Activity [6] was “Non-toxic” and the Activity [7] was “inactive”. For the same compound, the Activity [8] was “Non-toxic”, the Activity [9] was “Non-toxic” and the Activity [10] was “Non-toxic”. For the same compound, the Activity [11] was “Non-toxic”, the Activity [12] was “Non-toxic” and the Activity [19] was “Non-toxic”. For the same compound, the Activity [20] was “Non-toxic”, the Activity [21] was “Non-toxic” and the inhibition [13] was “inactive”.
For `Br.CCCCN(CCCC)C(C)Cc1ccc(O)c(O)c1` (racemic), the inhibition [1] was “inactive”, the inhibition [2] was “inactive” and the Activity [6] was “Non-toxic”. The Activity [7] was “inactive”, the Activity [8] was “Non-toxic” and the Activity [9] was “Non-toxic”. For the same compound, the Activity [10] was “Non-toxic”, the Activity [11] was “Non-toxic” and the Activity [12] was “Non-toxic”. The Activity [19] was “Non-toxic”, the Activity [20] was “Non-toxic” and the Activity [21] was “Non-toxic”. For the same compound, the inhibition [13] was “inactive”.
